Screening data from PubChem.
PostGolgi ctrl: growth inhibition of yeast control strain, primary screen, counter-screen for post-Golgi transport modulator project; efflux-deficient yeast background strain, growth absorbance A615, 16 h; inhibition, % at 10 µM; actives 5% (n = 98,000)
E coli WT exp: growth inhibitors of wild-type E. coli, primary screen, strain BW25113, expanded library, OD600; OD600 absorbance; growth inhibition, % at 100 µM; actives 0.15% (n = 98,000);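 active = growth inhibition above about 50% at one test dose, limit read from the data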;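 also: growth measured after 20 h incubation at 37 °C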
Ecoli tolC: growth inhibitors of E. coli tolC mutant, primary screen, strain BW25113 ΔtolC::kan, 384-well; OD615; growth inhibition, % at 10 µM (by protocol); actives 2.2% (n = 65,000); AID 573, 2007;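 active = growth inhibition at or above a cutoff equal to the mean over every tested compound plus 3 SD, cut at about 60% in these data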;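 also: growth measured after 20 h incubation at 37 °C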
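Test system – E. coli BW25113 ΔtolC::kan, tolC deletion mutant strain · Detection – OD at 615 nm · Buffer or medium – LB with kanamycin 50 µg/mL · Times – 20 h compound exposure of bacteria at 37 °C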
PostGolgi yeast: phenotypic screen on post-Golgi transport, primary screen; inhibition, % at 10 µM; actives 0.9% (n = 98,000); post-Golgi transport phenotypic cell assay; AID 739, 2007;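 also: yeast cells grown in 1536-well plates; yeast grown about 18 h at 30C before absorbance read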
Numbers stand for hits; . = inactive; / = no result given. Most compounds without a hit are left out; they make up all but 6.3% or so of the library. Rule as the data show it, unless noted: active = inhibition above about 30%; inactive = the rest.

SMILES	PostGolgi ctrl	E coli WT exp	Ecoli tolC	PostGolgi yeast
CCOC(=O)c1oc2ccccc2c1NC(=O)c1cccc(OC)c1OC	46	.	.	.
Cc1cc(Cl)ccc1NC(=O)CSc1nnc(Cc2cccs2)n1Cc1ccco1	.	.	75	.
O=C(NC1CC2CCC1C2)C1COc2ccccc2O1 (stereo unspecified)	31	.	.	.
Cc1ccc(Nc2nc(CSc3nnnn3C)cs2)cc1	.	.	.	.
CC(C)CC(=O)NC(=S)Nc1ccc(NC(=O)c2cccs2)cc1	.	.	/	.
Cn1cnnc1SCC(=O)c1ccc2c(c1)OCO2	.	.	/	.
COc1ccc(C2(C(=O)NCCCN(C)C)CCOCC2)cc1	.	.	.	.
CCn1ncc(Br)c1C(=O)Nc1ccc(C(=O)OC(C)C)cc1	.	.	/	.
CC(=O)Oc1ccc2c(C)cc(=O)oc2c1	.	.	/	.
COc1cc(OC)cc(C(=O)NCc2nc(-c3ccccc3)no2)c1	.	.	.	.
Cc1ccc(S(=O)(=O)c2cc3c(=O)n4ccccc4nc3n(C)c2=N)cc1	32	.	.	.
Cc1ccc2[nH]c(=O)c(CN(CC3CCCO3)S(=O)(=O)c3cccc4nsnc34)cc2c1 (stereo unspecified)	.	.	.	.
COC(=O)c1ccccc1NC(=O)C1CCCN(S(=O)(=O)c2ccc(F)cc2)C1 (stereo unspecified)	.	.	.	.
Cc1cc(C)cc(Nc2cc(=O)n(C3CCCCC3)c(=O)[nH]2)c1	.	.	82.5	.
COC(=O)C1=C(N)Oc2cc(C)n(Cc3ccco3)c(=O)c2C1c1cccc(Cl)c1 (stereo unspecified)	.	.	68	.
Cc1ccc(OCCN2CCN(c3ncnc4sc(C)c(C)c34)CC2)cc1	.	.	/	.
O=c1c2c3c(sc2ncn1/N=C/c1ccc([N+](=O)[O-])o1)CCCC3	60	.	/	105
COc1ccc(C(=O)NC(=O)COC(=O)C2COc3ccccc3O2)cc1 (stereo unspecified)	.	.	/	.
O=C(O)C1CC(=O)N(c2ccc(Br)cc2)C1 (stereo unspecified)	42	.	.	.
CC(=Nc1ccc(O)cc1)c1sc2ccccc2c1O	.	.	100	.
CCc1nnc(NC(=O)C(=O)NCCOC(=O)c2ccccc2)s1	.	.	/	.
COC(=O)CS(=O)(=O)c1ccc2c(c1)CC(=O)N2	.	.	.	.
CC(C)(C)S(=O)(=O)c1c(C(=O)O)cccc1C(=O)O	.	.	.	.
CC1CC(C)CN(c2ncc3c(n2)CC(c2ccccc2)CC3=O)C1 (stereo unspecified)	50	.	.	.
O=[N+]([O-])c1nn(-c2ccc3c(c2)OCCO3)n(O)c1=NCc1ccccc1Cl	44	.	/	.
SMILES	PostGolgi ctrl	E coli WT exp	Ecoli tolC	PostGolgi yeast
CN(CC(=O)Nc1ccc(C#N)cc1)Cc1ccc(Cl)cc1Cl	41	.	/	.
Cn1c(NCCO)nc2c(c1=O)C1(CCCCC1)Cc1ccccc1-2	50	.	.	.
Cc1ccc(S(=O)(=O)NC(c2ccccc2)C(C)C(=O)n2nc(C)cc2C)cc1 (stereo unspecified)	.	.	/	.
CC(C)(C)OC(=O)N1CCC[C@H]1c1nnc(SCc2c(Cl)cccc2Cl)o1	.	.	79	.
c1ccc2c(c1)oc1c(NCC3CCCO3)ncnc12 (stereo unspecified)	.	.	/	.
COc1ccc(S(=O)(=O)N2CCC(n3cnc4cc(C(F)(F)F)ccc43)CC2)cc1	40.7	.	.	.
O=c1[nH]c(=O)n(CCOc2ccc(Cl)cc2)cc1Br	.	.	.	.
N#C/C(=C(/O)CSc1ccccc1C(=O)O)c1nc2ccccc2s1	.	.	/	.
Cc1nnc(C)n1/N=C/c1cc(Br)cc(Br)c1O	.	51	.	.
N#CC1=C(N)SC(N)=C(C#N)C1CCC1CCCCC1	.	.	99	.
COc1ccc(Br)cc1C(=O)Nc1cccc(NC(=O)c2ccco2)c1	49	.	.	.
COc1ccc(C(=O)NC2(C(F)(F)F)C(=O)Nc3c2c(=O)[nH]c(=O)n3CCc2ccc(OC)c(OC)c2)cc1 (stereo unspecified)	.	.	/	.
CCOC(=O)COc1ccc(C(=O)NC2CCCCC2)cc1	.	.	.	.
CCCc1nc(SCC(=O)N2CCc3ccccc3C2)c2ccccc2n1	33	.	/	.
CC1CCCCC1NC(=O)Cn1c(CN2CCCCC2)nc2ccccc2c1=O (stereo unspecified)	.	.	.	.
COc1ccccc1N1CCN(Cc2nc(N)nc(Nc3ccc(C)c(Cl)c3)n2)CC1	.	.	69.0	.
Cc1cc(=O)n(CC(C)O)c(O)c1C#N (stereo unspecified)	/	/	.	/
Cc1cc(C)c(S(=O)(=O)NCCn2c(C)cc3ccccc32)c(C)c1	44	.	/	.
CC(Sc1ccc(Cl)cc1)C(=O)Nc1ccc(S(=O)(=O)N2CCOCC2)cc1 (stereo unspecified)	.	.	/	.
Cc1nn(CC(O)Cn2c3c(c4ccccc42)CCN(C)C3=O)c(C)c1Br (stereo unspecified)	43.3	.	.	.
O=C(C1CCCO1)N1CCN(S(=O)(=O)c2ccccc2)CC1 (stereo unspecified)	35.9	.	.	.
O=C(C1CCCO1)N1CCN(C(c2ccccc2)c2ccccc2)CC1 (stereo unspecified)	.	.	.	.
O=C(NCCN=C1NS(=O)(=O)c2ccccc21)c1ccncc1	.	.	/	.
COc1ccc(C(=O)OCCNC(=O)c2c(Cl)nc3ccccn23)cc1	36	.	.	.
CC(C)c1ccc(NC(=O)Nc2cc3sccc3n2C)cc1	.	.	/	.
SMILES	PostGolgi ctrl	E coli WT exp	Ecoli tolC	PostGolgi yeast
Cc1nn(-c2ccc(F)cc2)c(Cl)c1/C=C(\CC(=O)O)c1nc2ccccc2s1	.	.	/	.
Cc1ccc(-c2cnc(N)n2C)cc1C	.	.	.	.
CN1C(=O)CC(C(=O)O)SC1=Nc1cccc(C(F)(F)F)c1 (stereo unspecified)	.	.	.	.
COC(=O)C1=C(CSc2nc3ccccc3o2)NC(=O)NC1c1cc(C)ccc1C (stereo unspecified)	49	.	86	.
CCOC(=O)c1cc(C(=O)OCC)c2cccc(C)n2c1=O	.	.	/	.
CCc1ccc2oc(=O)cc(CN(C)Cc3ccccc3)c2c1	.	.	100.0	.
Cc1nc(SCC(=O)N2c3ccccc3Sc3ccccc32)n[nH]1	.	.	/	.
O=C(OCn1ncc(Br)c(Br)c1=O)c1ccc(F)cc1	46	.	/	107
Cc1cccc(C)c1N1C(=O)C2ON(c3ccccc3)C(c3ccncc3)C2C1=O (stereo unspecified)	91	.	.	102
Cc1cccc(S(=O)(=O)C(C#N)c2nc3ccccc3nc2N2CC(C)OC(C)C2)c1 (stereo unspecified)	.	.	62.3	.
CC(O)(CS(=O)(=O)Cc1ccc(Cl)cc1)C(=O)Nc1cccc(C(F)(F)F)c1 (stereo unspecified)	.	.	/	.
Cc1cc(=O)[nH]c(SCC(=O)c2ccc(C)c(C)c2)n1	.	.	.	87
O=C(OCn1ncc(Br)c(Br)c1=O)c1ccccc1Cl	34	.	/	108
O=C(NCCOC(=O)c1ccc(Cl)cc1)c1cccnc1	.	.	/	.
CCc1ccc(-n2nnnc2SCC(=O)NNC(=O)c2ccco2)cc1	.	.	/	.
